CHRM4 PAM = CHRM4 positive allosteric modulation; P08173; 360,000 compounds, 0.4% hits; CHO-K1 hM4/Gqi5, Fluo-8 calcium fluorescence, ACh EC20; 0% = ACh EC20, 100% = maximal ACh; AID 624126; activation, % at 3 µM;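 active = activation above its plate's cutoff, the mean activation of sample wells plus 3 SD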
M4 antag = antagonists of human muscarinic M4 receptor (CHRM4). P08173. CHO-hM4 cells, ACh EC80, Fluo-8 calcium fluorescence. inhibition, % at 3 µM. 360,000 compounds, 0.73% hits. AID 624125;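 active = inhibition above its plate's cutoff, the mean inhibition of sample wells plus 3 SD, cut at about 27% in these data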
CHRM5 PAM = potentiates acetylcholine response at human M5 receptor. P08912. CHO-K1 hM5, Fluo-8 calcium, ACh EC20 PAM; 0% = ACh EC20, 100% = ACh EC100. activation, % at 3 µM. 360,000 compounds, 0.3% hits. AID 624038;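 active = activation above the run cutoff, the mean activation of all test compounds plus 3 SD, cut at about 18% in these data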
Target sequence (P08912 whole entry, looked up): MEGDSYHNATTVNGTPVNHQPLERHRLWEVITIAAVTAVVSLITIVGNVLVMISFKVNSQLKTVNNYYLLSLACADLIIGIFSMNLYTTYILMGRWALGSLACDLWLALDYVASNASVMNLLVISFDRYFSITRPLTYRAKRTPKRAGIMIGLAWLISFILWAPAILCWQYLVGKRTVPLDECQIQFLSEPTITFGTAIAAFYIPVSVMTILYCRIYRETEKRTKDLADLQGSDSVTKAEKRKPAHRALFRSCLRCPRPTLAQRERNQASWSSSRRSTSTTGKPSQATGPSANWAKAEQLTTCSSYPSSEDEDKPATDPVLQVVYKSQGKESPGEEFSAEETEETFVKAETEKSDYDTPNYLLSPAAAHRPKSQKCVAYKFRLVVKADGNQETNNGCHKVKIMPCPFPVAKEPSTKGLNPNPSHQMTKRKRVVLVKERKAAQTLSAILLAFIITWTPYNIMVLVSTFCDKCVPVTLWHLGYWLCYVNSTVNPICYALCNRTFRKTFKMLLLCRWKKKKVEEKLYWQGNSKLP
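Assay system: CHO-K1 hM5 cells / Incubation: Fluo-8 loading 80 min at 37 °C plus 30 min room temperature / Technique: Fluo-8 calcium dye fluorescence, kinetic read / Repeats: single replicate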
CHRM5 agonist = CHRM5 agonism in calcium assay | AID 624037 | CHO-K1 hM5 cells, Fluo-8 calcium fluorescence; 0% DMSO wells, 100% maximal acetylcholine response | activation, % at 3 µM | 360,000 compounds, 0.19% hits | P08912;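 active = activation above the run's mean over test compounds plus 3 SD, cut at about 23% in these data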;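 also: signal is peak over basal fluorescence ratio across the kinetic read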
CHRM5 antagonist = blocks acetylcholine activation of human M5 receptor; CHO-hM5 cells, Fluo-8 calcium fluorescence, ACh EC80; inhibition, % at 3 µM; 360,000 compounds, 0.59% hits; AID 624040;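 active = inhibition above a per-plate cutoff, the mean of that plate's test compounds plus 3 SD, cut at about 27% in these data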
M4 ag = CHRM4 agonism in calcium assay; CHO-K1 hM4/Gqi5, Fluo-8 calcium fluorescence; vehicle 0%, full acetylcholine response 100%; activation, % at 3 µM; P08173; AID 624127; 360,000 compounds, 0.14% hits;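 active = activation above the run mean over all test wells plus 3 SD, cut at about 32% in these data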;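 also: peak over basal fluorescence ratio per well then scaled between controls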
Of the large screens only hits and unclear results are named; the others gave an inactive call. This is a sample that favours compounds with a hit; in the whole collection about 1.8% have one here.

O=C(COc1ccc2ccccc2c1Br)Nc1ccncc1	CHRM5 antagonist 28.7
C/C(Cl)=C\Cn1c(N2CCCC2)nc2c1c(=O)n(C)c(=O)n2C	none
C(=C\c1ccccc1)/CN1CCN(C(c2ccccc2)c2nnnn2C2CCCC2)CC1 (stereo unspecified)	CHRM5 antagonist 44
O=c1oc(-c2ccccc2F)nc2scc(-c3ccccc3)c12	none
CCCCCc1c(-c2ccc(OC)cc2)ncn1CCc1ccccc1OC	M4 antag 34
CCOC(=O)c1ccc(N2C(=O)c3cccc4c(C(=O)O)ccc(c34)C2=O)cc1	none
Cc1ccccc1NC(=S)N1CCN(c2ccccc2)CC1	none
Cc1cccc(CNC(=O)C2CCC(=O)N(Cc3ccccc3F)C2)n1 (stereo unspecified)	CHRM4 PAM 21
COc1ccc(CNS(=O)(=O)c2ccc3c(c2)N(C)CCO3)cc1	CHRM5 antagonist 28.9
CCOc1ccc(CCNC(=O)c2cccc(S(=O)(=O)N3CCN(C(C)=O)CC3)c2)cc1OCC	none
CCCc1nc2c3ccccc3ccn2c1Cc1ccccc1	CHRM5 antagonist 28
Cc1ccc(CN2CCNC(=O)C2CC(=O)NCC(F)(F)F)o1 (stereo unspecified)	CHRM5 antagonist 27
COc1cccc(C(=O)N/N=C2/SCC(=O)N2CCc2ccc(OC)c(OC)c2)c1	none
COc1ccc(C(=O)OCC(=O)NC(=O)Nc2ccccc2F)c(OC)c1	CHRM4 PAM 21
Cc1ccc(-n2c(C)nn(CCOc3ccccc3)c2=O)cc1	none
CCOc1ccc(/C=N/NC(=O)CC(=O)NCc2ccccc2)cc1	CHRM5 PAM 27.5
Fc1ccc(-n2ncc3c(SCc4cccnc4)ncnc32)cc1	none
O=[N+]([O-])c1ccc2c(c1)nnn2-c1ccccc1	none
Cc1cc(OCC(=O)Nc2ccncc2)c(C)cc1Br	CHRM5 antagonist 33.7
Cc1ccc(NC(=O)CCc2c(C)[nH]c(=O)c(C#N)c2C)cc1	none
O=S(=O)(Nc1cccc2cccnc12)c1ccccc1	M4 antag 42
Cc1cc(C)c(-c2csc(NC(=O)c3cc([N+](=O)[O-])ccc3N3CCOCC3)n2)c(C)c1	M4 antag 36
CC(=O)Nc1ccc(NC(=O)CCCc2ccccc2)cc1	none
CCOC(=O)/C(=C\c1ccccc1)NC(=O)c1ccccc1	CHRM5 PAM 18.7
CCCCc1c(-c2ccc(OC)cc2)ncn1CCc1ccccc1OC	M4 antag 33
Cc1cc(C)n2nc(S(=O)(=O)NC(C)(C)C)nc2n1	CHRM5 PAM 19
CCN(CC)CCNC(=O)C1c2ccccc2Oc2ccccc21	M4 antag 37, CHRM5 antagonist 59
O=C(NNC(=O)c1ccccc1C(=O)O)c1ccc(S(=O)(=O)N2CCCCC2)cc1	none
COc1cc(CN2CCCC(N3CCN(c4ccc(F)cc4)CC3)C2)ccc1F (stereo unspecified)	none
CC(C)(C)c1ccc(Cn2nc(CC(=O)O)c3ccccc3c2=O)cc1	CHRM5 PAM 20.8
Cc1ccc(SCC(=O)N2CCCC2)cc1	CHRM5 PAM 18.8
COc1cccc(-c2csc(N3CCN(C(=O)Nc4ccc(Cl)cc4)CC3)n2)c1	CHRM5 antagonist 27.8
O=C(CSc1nc(O)cc(=O)n1-c1ccccc1)Nc1ccc2c3c(cccc13)CC2	CHRM4 PAM 20
C/C(=N\NC(=O)c1ccc(NS(=O)(=O)c2cccs2)cc1)c1cccs1	none
COc1ccc(CC(=O)Nc2cccc(-c3nnc(-c4ccc(C)cc4)o3)c2)cc1OC	none
OC[C@H]1O[C@@H](n2cnc3c(NCc4ccco4)ncnc32)[C@H](O)[C@@H]1O	CHRM5 agonist 45
Cc1ccccc1-c1nc(CSc2nc3c(c(=O)[nH]2)CCC3)c(C)o1	none
CCN(CC)CCOC(=O)C1c2ccccc2Oc2ccccc21	M4 antag 98, CHRM5 antagonist 100
O=C(NC1CCCCC1)C1CC(=O)N(CCc2ccc(F)cc2)C1 (stereo unspecified)	none
CCCOc1ccc(C(=O)N2CCCC2C(=O)O)cc1 (stereo unspecified)	CHRM4 PAM 19
Cc1ccccc1-c1nc(CS(=O)(=O)CC(=O)NCCCN2CCN(C)CC2)c(C)o1	none
COc1ccc(C(=O)OCC(=O)NCCCc2ccccc2)c(OC)c1	none
c1coc(CN(Cc2ccco2)c2ncnc3c2oc2ccccc23)c1	M4 antag 36.8, CHRM5 antagonist 31.5
Cc1ccc(S(=O)(=O)c2cccc(S(=O)(=O)N3CCCC3)c2)cc1S(=O)(=O)N1CCCC1	M4 antag 81
CC1(C)OC1COc1c2ccoc2cc2oc(=O)ccc12 (stereo unspecified)	none
COc1ccccc1/C=C/CN1CCNC(=O)C1CC(=O)NCCc1cnccn1 (stereo unspecified)	none
CCN(C[C@H]1N[C@@](C)(C(=O)OC)[C@H]2C(=O)N(C)C(=O)[C@@H]12)C(=O)Nc1ccc(C(F)(F)F)cc1	none
CC1(c2ccccc2)CC(C)(C)N2C(=O)Cc3cccc1c32 (stereo unspecified)	M4 antag 32.7
O=C(c1cccnc1)N1CCN(c2ccc(Cl)cc2)CC1	CHRM4 PAM 30
O=C(COC(=O)c1ccccc1F)NCc1ccc2c(c1)OCO2	none
CCOC(=O)c1c(C)noc1CP(=O)(c1ccccc1)c1ccccc1	CHRM4 PAM 18
Cc1cc(C)nc(NC2=NCC(=O)N2c2cc(Cl)cc(Cl)c2)n1	none
COc1ccc(C(CCNCc2ccc(N(C)C)cc2)C(C)C)cc1 (stereo unspecified)	M4 antag 41.9
COc1cc(-c2cc(C(=O)NCc3ccco3)c3ccccc3n2)cc(OC)c1OC	none
O=C(CN1CCCCC1)N1CCCc2ccccc21	none
C#CCOCCOCCOCCNc1nc(N2CCN(C(=O)[C@H](CC(N)=O)n3cc(C(N)[C@@H](C)CC)nn3)CC2)nc(N2CCN(C(=O)[C@H](CCC(=O)O)n3cc([C@@H](N)CCCCN)nn3)CC2)n1 (stereo partly specified)	none
COc1ccc(CN2C[C@@H](CO)O[C@@H](n3cnc4c(NCc5ccc(F)cc5)ncnc43)C2)cc1	none
Cc1cc(C)n(-c2ccc(NC(=O)C3CCN(Cc4ccccn4)CC3)cc2)n1	CHRM4 PAM 22
Cc1cccc(N2C(=O)CN=C2Nc2nc(C)cc(C)n2)c1	CHRM4 PAM 18.3
NC(=O)c1ccsc1NC(=O)COC(=O)/C=C/c1ccccc1	none
